Apaf1 inhib: inhibitors of human Apaf-1 apoptosome; reconstituted apoptosome caspase-3 activity, DEVD-Rh110 fluorescence; AID 489030; 0.71% of 330,000 active; O14727; inhibition, % at 20 µM; active = inhibition of at least 40% at 20 µM
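Material: cell-free apoptosome with Apaf-1, procaspase-3 and caspase-9; Buffer or medium: Hepes pH 7.5 with detergent and BSA; Reagent: cytochrome c trigger plus (Z-DEVD)2-Rh110 caspase-3 substrate; Times: compound with Apaf-1, dATP, procaspase-3 30 min, then 50 min reaction, room temperature; Technique: Rh110 fluorescence intensity.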
PREPL inhibitor: human PREPL enzyme inhibition; recombinant PREPL, fluorescence polarization activity-based probe; inhibition, % at 5.96 µM; 0.68% of 320,000 active; in the data active = inhibition above about 43%
pPAFAH inh: pPAFAH (human) enzyme inhibition; Q13093; recombinant pPAFAH, FP-rhodamine probe fluorescence polarization; inhibition, % at 3.39 µM; 1.5% of 330,000 active;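 active = inhibition above the mean inhibition across the screen plus 3 SD, cut at about 25% in these data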;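 also: inhibitors block binding of the rhodamine activity-based probe so polarization drops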
PAFAH2 FP inh: inhibitors of human PAFAH2. recombinant PAFAH2, FP-rhodamine activity probe, fluorescence polarization. inhibition, % at 3.39 µM. Q99487. 0.99% of 340,000 active;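 active = inhibition above the mean over all tested compounds plus 3 SD, cut at about 30% in these data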;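 also: inhibitors block probe labeling of enzyme so polarization drops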
PAFAH1B3 FP inh: PAFAH1B3 (human) inhibition | 0.28% of 340,000 active | recombinant PAFAH1B3, FP-rhodamine probe, fluorescence polarization | inhibition, % at 3.39 µM | Q15102 | AID 492972;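 active = inhibition above the screen-wide average of all tested compounds plus 3 SD, cut at about 25% in these data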
Target sequence (Q15102 whole entry, looked up): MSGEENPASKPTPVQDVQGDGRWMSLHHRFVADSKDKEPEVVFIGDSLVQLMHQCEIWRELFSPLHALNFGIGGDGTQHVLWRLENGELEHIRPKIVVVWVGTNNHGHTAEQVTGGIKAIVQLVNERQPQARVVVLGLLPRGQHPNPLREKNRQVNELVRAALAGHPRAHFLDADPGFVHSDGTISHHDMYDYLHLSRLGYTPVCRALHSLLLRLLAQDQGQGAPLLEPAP
PAFAH1B2 FP inh: inhibitors of human PAFAH1B2; inhibition, % at 3.39 µM; recombinant PAFAH1B2, FP-rhodamine activity probe, fluorescence polarization; P68402; 1.2% of 340,000 active;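 active = inhibition above the mean of all tested compounds plus 3 SD, cut at about 24% in these data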
Target sequence (P68402 whole entry, looked up): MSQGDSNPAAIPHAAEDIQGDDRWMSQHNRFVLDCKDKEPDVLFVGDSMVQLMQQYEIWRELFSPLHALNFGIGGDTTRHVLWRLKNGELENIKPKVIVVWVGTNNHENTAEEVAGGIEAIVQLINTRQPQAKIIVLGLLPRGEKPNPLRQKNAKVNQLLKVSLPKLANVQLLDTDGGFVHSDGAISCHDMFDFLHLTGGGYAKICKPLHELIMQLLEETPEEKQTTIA
Numbers stand for hits; 0 = inactive; - = no result given. A selection: hits, their analogues and other compounds. The true share with any hit is near 3.5%.

SMILES | Apaf1 inhib | PREPL inhibitor | pPAFAH inh | PAFAH2 FP inh | PAFAH1B3 FP inh | PAFAH1B2 FP inh
CC(C)c1ccc(C(O)P(=O)(OCc2ccccc2)c2ccc(N(C)C)cc2)cc1 (centres undefined) | 0 | 0 | 0 | 0 | 0 | 0
COc1ccc(NC(=S)Nc2ccc(Oc3ccccc3)cc2)cc1 | 0 | 0 | 0 | 0 | 0 | 0
O=S(=O)(O)c1cc(O)c2cc(Nc3ccccc3)ccc2c1 | - | - | - | 41.6 | 43.2 | 26.0
CNC(=O)c1cc(C(=O)c2ccc(Cl)cc2)c(Br)[nH]1 | 0 | 0 | 0 | 0 | 0 | 36.7
CCc1ccc(N2C(=O)CC(N3CCN(Cc4ccc5c(c4)OCO5)CC3)C2=O)cc1 (centres undefined) | 0 | 0 | 0 | 0 | 0 | 0
COCCOn1c(SCCOC)nc2ccccc2c1=O | 0 | 0 | 0 | 0 | 0 | 0
Cc1cccc(NC(=O)C(C)Sc2nnc(-c3cccnc3)o2)c1 (centres undefined) | 0 | 0 | 0 | 0 | 0 | 0
Cc1ccc(F)cc1CNC(=O)C1CCC(=O)N(C2CC2)C1 (centres undefined) | 0 | 0 | 0 | 0 | 0 | 0
COC(C/C=C\C(=O)COCc1ccccc1)OC | 0 | 0 | 25.2 | - | - | -
COc1ccc(CCNC(=O)c2coc3ccccc3c2=O)cc1 | 0 | 0 | 0 | 0 | 0 | 0
CC1CCC(NC(=O)CN(C)CC(=O)Nc2ccc(F)cc2)CC1 (centres undefined) | 0 | 0 | 0 | 0 | 0 | 0
CNC(=O)NNC(=O)c1onc(-c2c(Cl)cccc2Cl)c1C(=O)OC | 0 | 0 | 0 | 0 | 0 | 0
CC1=Nc2ccccc2/C1=C/c1sc(=O)n(CC(=O)N2CCCC2)c1O | 0 | 0 | 0 | 0 | 0 | 0
CC(Cc1n[nH]c(=S)o1)c1ccccc1 (centres undefined) | 0 | 0 | 0 | 0 | 0 | 25.8
C/C(=N\NC(=O)c1cccc(N/N=C(\C)c2cc(O)ccc2O)c1)c1cc(O)ccc1O | 0 | 0 | 31.6 | 0 | 0 | 0
O=c1[nH]c(=S)[nH]c2nc(-c3ccccc3)cnc12 | 0 | 0 | 0 | 0 | 0 | 0
CCc1ccc(-c2nc(CSCC(=O)N3CCN(c4ccccn4)CC3)c(C)o2)cc1 | 0 | 0 | 0 | 0 | 0 | 44
CCCC(=O)NC(c1ccco1)c1cc([N+](=O)[O-])c2cccnc2c1O (centres undefined) | 0 | 0 | 30 | 0 | 0 | 0
CCOc1ccc(NC(=O)CN(C)C(=O)c2ccccc2OCc2cccc(C)c2)cc1OCC | 46.1 | 0 | 0 | 0 | 0 | 0
CCOc1cc(CNc2ccc(N3CCOCC3)cc2)cc(Br)c1OCC | 0 | 0 | 25.0 | 0 | 0 | 0
CCc1ccc(/C=C2\Oc3cc(OC(=O)N4CCOCC4)ccc3C2=O)cc1 | 0 | 0 | 26 | 0 | 0 | 0
CS(=O)(=O)C1=NSC2=NC(=O)/C(=C\c3cccn3-c3ccc(Cl)cc3)C(=N)N21 | - | 0 | 0 | 0 | 0 | 63.8
CCc1ccc(C2CC(c3ccc(C)cc3)n3nc(N)nc3N2)cc1 (centres undefined) | - | - | - | 0 | 0 | 0
Cc1ccc(SCC(=O)O/N=C(\N)c2cccnc2)cc1 | 0 | 0 | 0 | 0 | 0 | 75.4
O=C(O)C(Cc1ccccc1-c1ccccc1)C(=O)O | 0 | 0 | 0 | 0 | 0 | 27.1
SMILES | Apaf1 inhib | PREPL inhibitor | pPAFAH inh | PAFAH2 FP inh | PAFAH1B3 FP inh | PAFAH1B2 FP inh
O=C1N(Cc2ccccc2)c2ccccc2C12OCCO2 | 0 | 0 | 24.9 | 0 | 0 | 0
CN(C)/C=C(\C=O)c1onc(-c2ccccc2Cl)c1C#N | 0 | 0 | 0 | 32.8 | 0 | 0
CCOc1ccc(N2CSC3=C(C#N)C(c4ccco4)CC(=O)N3C2)cc1 (centres undefined) | 0 | 0 | 47.7 | 0 | 0 | 0
O=C(Nc1ccccc1)NC1CCS(=O)(=O)C1 (centres undefined) | 0 | 0 | 0 | 0 | 0 | 0
Cc1ccc(S(=O)(=O)c2cc(Nc3ccccc3)ccc2O)cc1 | 0 | 0 | 0 | 0 | 0 | 0
CCn1cc(C(=O)N[C@@H](CCSC)C(=O)NCCO)c(=O)c2cc3c(cc21)OCO3 | 0 | 0 | 0 | 0 | 0 | 0
COc1ccc(C=O)cc1CSc1ncccc1C(=O)O | 0 | 0 | 0 | 0 | 0 | 0
O=C(NNC(=O)C12CC3CC(CC(O)(C3)C1)C2)c1csc(N2CCOCC2)n1 | 0 | 0 | 0 | 0 | 0 | 0

Screens from PubChem.
